By IC50 is commonly meant the point on the concentration scale where inhibition reaches its midpoint. Low readings indicate higher potency, high ones lower potency.

Common to all, as to type: functional, cell-based
The subject of one experiment is HCT-116. The experiment is described as follows: Cytotoxicity against human HCT116 cells after 4 days. The conditions noted are these: HCT-116, 96 h. In a few lines:
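HCT116 cells seeded as single-cell suspension at 2×10^3 cells/well onto serially diluted compounds, cultured 4 days; growth read with a cell counting kit. IC50 taken as concentration giving 50% growth inhibition relative to untreated control.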

The test system of the next experiment is DLD-1. The experiment is described as follows: Cytotoxicity against human DLD1 cells after 4 days. The following applies: DLD-1, 96 h.
For the next experiment, the system named is QG-56. Description: Cytotoxicity against human QG56 cells after 4 days. The conditions noted are these: QG-56, 96 h.
A further experiment relates to NCI-H460. Description: Cytotoxicity against human NCI-H460 cells after 4 days. The conditions noted are these: NCI-H460, 96 h.

As to `C/C=C(/C)C(=O)OC[C@H]1C2=C(C[C@H]3[C@H]4C5=C(C[C@@H]([C@H](C#N)N13)N4C)C(=O)C(C)=C(OC)C5=O)C(=O)C(C)=C(OC)C2=O` [RENIERAMYCIN M], the IC50 worked out at 7.9 nM with HCT-116, 9.6 nM in the experiment on DLD-1, 19 nM in the experiment on QG-56 and 5.9 nM in the experiment with NCI-H460.

As to `C/C=C(/C)C(=O)OC[C@H]1C2=C(C[C@H]3[C@H]4C5=C(C(=O)C(C)=C(OC)C5=O)[C@H](O)[C@@H]([C@H](C#N)N13)N4C)C(=O)C(C)=C(OC)C2=O` [RENIERAMYCIN O], the IC50 stood at 28 nM in the experiment with HCT-116 and 40 nM in the experiment with QG-56.

Take `COc1cc2c(cc1O)CCN[C@]21CS[C@@H]2c3c(OC(C)=O)c(C)c4c(c3[C@H](COC1=O)N1[C@@H]2[C@H]2c3c(cc(C)c(OC)c3O)C[C@@H]([C@@H]1C#N)N2C)OCO4` [ECTEINASCIDIN 770]: the IC50 was 1.2 nM in the experiment on HCT-116, 2.4 nM in the experiment with DLD-1, 3.9 nM in the experiment on QG-56 and 0.64 nM in the experiment on NCI-H460.

As for `COC1=C(C)C(=O)C2=C(C1=O)[C@@H]1[C@@H]3CC4=C(C(=O)C(OC)=C(C)C4=O)[C@H](CNC(=O)C(C)=O)N3[C@@H](C#N)[C@H](C2)N1C` [SAFRAMYCIN A], the IC50 in the experiment with HCT-116 came to 0.4 nM; in the experiment with DLD-1, 0.6 nM; in the experiment with QG-56, 5.5 nM; in the experiment on NCI-H460, 2.1 nM.

As to `C/C=C(/C)C(=O)OC[C@H]1C2=C(C[C@H]3[C@H]4c5c(O)c(OC)c(C)c(O)c5[C@H](O)[C@@H]([C@H](C#N)N13)N4C)C(=O)C(C)=C(OC)C2=O` [RENIERAMYCIN N], the IC50 turned out to be 5.6 nM with HCT-116, 5.7 nM in the experiment on DLD-1, 11 nM with QG-56 and 6.7 nM in the experiment with NCI-H460.

These data come from ChEMBL document CHEMBL1147245, “Chemistry of renieramycins. Part 3.(1) isolation and structure of stabilized renieramycin type derivatives possessing antitumor activity from Thai sponge Xestospongia species, pretreated with potassium cyanide” (J Nat Prod, 2003).
